Shown are actives, neighbours in structure and some others; about 1.8% of the full set was active somewhere.
STEP inh: STEP phosphatase inhibitors, primary screen, biochemical, fluorescence intensity, uHTS. Tyrosine-protein phosphatase non-receptor type 5 (Homo sapiens), P54829. inhibition, % at 20 µM. 0.25% of 360,000 active. recombinant STEP, OMFP fluorogenic substrate;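 active = inhibition at 20 µM, scaled per plate between control wells, above about 37%, limit read from the data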;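 also: 0% = DMSO with enzyme and substrate and 100% = substrate only without enzyme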
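System: STEP phosphatase, cell-free reaction; Buffer or medium: Bis-Tris pH 6.0 buffer with DTT, detergent; Incubation: 20 min at room temperature, dark; Measured by: fluorescence, 480/540 nm.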
SUMO1-SIM PPI: modulators of SUMO1 protein-protein interactions, primary screen, biochemical, uHTS; SUMO1 binding to a labelled peptide, TR-FRET, 1 h; inhibition, % at 20 µM; 0.33% of 360,000 active; AID 602429, 2012; in the data active = inhibition above about 37%
Target sequence (P63165 whole entry, looked up): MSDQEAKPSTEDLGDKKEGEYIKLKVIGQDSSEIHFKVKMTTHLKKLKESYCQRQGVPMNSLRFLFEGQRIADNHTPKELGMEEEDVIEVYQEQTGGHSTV
LMPTP inh: LMPTP phosphatase inhibitors, primary screen, biochemical, fluorescence intensity, uHTS; recombinant LMPTP-A, OMFP fluorogenic substrate; inhibition, % at 20 µM; Low molecular weight phosphotyrosine protein phosphatase (Homo sapiens), P24666; 0.22% of 360,000 active;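 active = compounds that cut the enzyme signal by at least half of the control window in the single-dose screen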;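 also: plate controls were DMSO wells with enzyme plus substrate for no effect and substrate without enzyme for full effect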
Target sequence (P24666 whole entry, looked up): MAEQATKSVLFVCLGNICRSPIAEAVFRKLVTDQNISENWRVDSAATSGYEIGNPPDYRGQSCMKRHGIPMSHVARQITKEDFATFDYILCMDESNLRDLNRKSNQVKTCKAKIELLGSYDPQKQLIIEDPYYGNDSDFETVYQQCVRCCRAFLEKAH
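Test system: LMPTP-A, protein tyrosine phosphatase of low molecular weight; Input: 0.625 nM enzyme; Incubation: 50 min dark incubation at room temperature; Signal: endpoint fluorescence intensity from OMFP dephosphorylation; Read-out basis: % inhibition versus control wells.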
Scp1 inh: Scp-1 phosphatase inhibitors, primary screen, biochemical, colorimetric, uHTS; inhibition, % at 20 µM; Carboxy-terminal domain RNA polymerase II polypeptide A small phosphatase 1 (Homo …; Recombinant Scp1, phosphopeptide, malachite green phosphate absorbance; 0.88% of 340,000 active;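 active = inhibition above about 50% at 20 µM, limit read from the data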;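 also: plate controls were DMSO wells with enzyme for no effect and wells lacking enzyme for full effect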
Target sequence (Q9GZU7 76-261 limits assumed): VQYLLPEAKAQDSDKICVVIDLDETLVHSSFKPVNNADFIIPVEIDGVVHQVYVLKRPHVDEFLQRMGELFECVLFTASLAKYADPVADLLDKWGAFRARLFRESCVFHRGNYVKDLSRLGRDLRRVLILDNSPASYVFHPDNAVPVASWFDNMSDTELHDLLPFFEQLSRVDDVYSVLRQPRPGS
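Assay system: SCP-1 catalytic fragment, aa 76-261 | Buffer or medium: Tris acetate buffer pH 5.5 with MgCl2 and Tween-20 | Compound: One concentration, 20 µM, with 1.0% DMSO | Also added: Phospho 17-mer peptide substrate | Signal: Absorbance at 630 nm | Incubation: 45 min enzyme reaction at room temperature | Measure: % inhibition of SCP-1 phosphate liberation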
DNMT1 inh: human DNMT1 methyltransferase inhibitors, primary screen, biochemical, molecular beacon, fluorescence, HinP1I cleavage, uHTS | DNA (cytosine-5)-methyltransferase 1 (Homo sapiens), P26358 | inhibition (reported as % activation of signal), % at 10 µM | 0.83% of 360,000 active | AID 588458, 2011; in the data active = inhibition above about 50%
HKDC1 inhibitor: HKDC1 hexokinase inhibitors, primary screen, biochemical, fluorescence, uHTS; AID 493160, 2011; 0.16% of 340,000 active; recombinant HKDC1, G6PDH/diaphorase resazurin coupled fluorescence; Q2TB90; inhibition, % at 20 µM;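 active = inhibition above about 35% when tested at 20 µM, limit read from the data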;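 also: plate controls were DMSO wells with enzyme for no effect and DMSO wells lacking enzyme for full effect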
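Test system: HK5 enzyme. Quantity: 5 µg/mL HK5 final. Reagent: glucose and ATP substrates. Schedule: 90 min reaction incubation at room temperature, dark. Technique: resazurin-to-resorufin fluorescence via G6PDH and diaphorase coupling, 525/613 nm. Control set: DMSO wells with and without enzyme mix.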
Scp1 confirm: Scp-1 phosphatase inhibitors, retest, confirmation, biochemical, colorimetric, single concentration. shares compounds with Scp1 inh. inhibition, % at 20 µM. AID 540281, 2011. 61% of 2,500 active. recombinant SCP-1 catalytic domain, phosphate release, malachite green absorbance;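 also: plate controls were DMSO with enzyme for no effect and buffer wells lacking enzyme for full effect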
MG interference: colorimetric readout interference by compounds, confirmation, artefact control for Scp-1 inhibitor project, biochemical, single concentration | shares compounds with Scp1 inh | apparent inhibition (interference), % at 20 µM | Colorimetric interference counterscreen, malachite green absorbance 630 nm | 2,500 tested, under 10 active;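 also: compounds added after enzyme reaction finished so only phosphate colour detection is probed; plate controls were DMSO wells with completed Scp-1 reaction for no effect and substrate wells lacking enzyme for full effect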
Scp-1 Tm shift: Scp-1 binding by thermal shift, confirmation, orthogonal assay for Scp-1 inhibitor project, biophysical, differential scanning fluorimetry | 25% of 1,500 active | Recombinant SCP1, Sypro Orange thermal shift Tm | AID 540329, 2011 | thermal shift relative to vanadate control, % at 40 µM | shares compounds with Scp1 inh;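 active = substances whose mean melting-temperature shift, as a percentage of the reference inhibitor's shift, reaches about 5.3%, limit read from the data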;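 also: 0% = Tm of DMSO wells and 100% = Tm with sodium orthovanadate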
Active calls of the source: *; x = no result given.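 The calls were made as follows, unless noted: active = inhibition of at least 30% at 20 µM; inactive = the rest.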

SMILES | STEP inh | SUMO1-SIM PPI | LMPTP inh | Scp1 inh | DNMT1 inh | HKDC1 inhibitor | Scp1 confirm | MG interference | Scp-1 Tm shift
CCOc1ccccc1N1CCN(S(=O)(=O)c2ccc3c4c(cccc24)C(=O)N3)CC1 | 6.5 | 4.5 | 8.1 | 61.3* | 32.4 | 18.6 | 50.3* | -8.2 | 4.7
O=C(CN1C(=O)CCC1=O)Nc1nc2c(F)cc(F)cc2s1 | -1.9 | -0.7 | -1.0 | -12.0 | 0.8 | -3.0 | x | x | x
FC(F)(F)c1cnc(/C=C/Nc2ccccc2Cl)c(Cl)c1 | 8.3 | -0.5 | 1.8 | -2.0 | 2.5 | -0.6 | x | x | x
O=C(O)COc1ccc2c(c1)O/C(=C\c1ccco1)C2=O | 76.7* | 6.6 | 1.9 | 75.4* | 69.3* | -1.0 | 70.4* | 5.5 | 7.5*
CCOC(=O)C(C)On1c(-c2ccccc2)nc2ccc([N+](=O)[O-])cc21 (centres undefined) | -5.8 | -20.8 | -1.2 | -0.3 | -4.7 | -2.6 | x | x | x
CCCCN(C(=O)C1CC(=O)N(Cc2ccc(C)cc2)C1)c1c(N)n(CC(C)C)c(=O)[nH]c1=O (centres undefined) | -1.7 | -0.6 | -0.5 | -7.2 | 0.3 | -3.2 | -11.1 | -6.0 | x
CC(C)(C)C(=O)O/N=C(\N)COc1cccc(Cl)c1 | -1.4 | 2.1 | 0.3 | 79.2* | 2.2 | 2.7 | -8.4 | -7.9 | x
COCCCNC(=O)CSc1ccsc1[N+](=O)[O-] | 1.3 | -18.0 | 1.0 | 19.1 | 0.2 | -2.3 | x | x | x
CCCC[C@@H]1CNCCN1CCc1cccc2ccccc12 | -2.7 | -10.7 | -1.9 | 6.4 | 0.9 | -1.1 | x | x | x
COC(=O)CN1C(=O)N/C(=C/c2ccc(OC)cc2)C1=O | -0.3 | -20.4 | -1.7 | -0.8 | 5.2 | -0.6 | x | x | x
CC(NC(=O)COc1cc(=O)n(C)c2ccccc12)c1ccc2c(c1)OCCO2 (centres undefined) | -3.5 | 3.3 | -1.3 | -6.1 | 4.3 | -0.8 | -9.0 | -10.9 | x
Cc1cc(C)cc(N(CCC#N)C(=O)COC(=O)c2ccc(OCc3c(C)noc3C)cc2)c1 | 0.2 | 6.4 | 0.6 | 50.7* | -0.3 | -3.3 | -15.7 | -12.3 | x
CCOC(=O)N1CCN(C(=O)C2CC(c3ccccc3OC)=NO2)CC1 (centres undefined) | 1.8 | -0.6 | -1.1 | -2.7 | 0.8 | -8.4 | x | x | x
CCCC(=O)Nc1ccc2nc(SCC(=O)Nc3nccs3)sc2c1 | -2.8 | -0.4 | -2.9 | 102.1* | 0.5 | -1.7 | 1.4 | -3.5 | x
O=C1NC(=Nc2ccccc2)S/C1=C\c1cccnc1 | 5.8 | -16.6 | 3.8 | 67.4* | 0.9 | 1.4 | 10.3 | -3.5 | x
CCCCn1nc(C(=O)Nc2ccccc2N2CCCC2)c2ccccc2c1=O | 2.6 | 5.4 | 1.2 | -0.1 | -2.7 | -0.2 | x | x | x
O=C(OCn1nnc2ccccc2c1=O)c1ccc(F)c(S(=O)(=O)N2CCOCC2)c1 | -3.6 | -4.4 | 0.7 | x | -4.8 | x | x | x | x
CCOc1ccc(Br)cc1C(=O)N/N=C/c1ccc([N+](=O)[O-])cc1 | 20.6 | -6.8 | 38.4 | 80.9* | 16.2 | -3.7 | 32.1* | 3.6 | 2.8
COC(=O)CSc1nc(SCc2ccccc2Cl)nc2c1CCCC2 | 2.3 | 1.3 | 5.1 | 53.4* | -4.5 | -4.3 | -4.6 | -2.7 | x
CCOc1ccccc1C(=O)N(C)Cc1cc2cc(OC)ccc2[nH]c1=O | 1.0 | 0.4 | -1.3 | 50.8* | -0.7 | -3.5 | -20.0 | -21.0 | x
Cc1ccccc1C(=O)Nc1ccc(C(=O)N/N=C/c2ccc(F)cc2)cc1 | 12.5 | -3.2 | 2.0 | 91.0* | 26.4 | -7.2 | 28.1 | -12.9 | x
COc1ccc(N2CCN(C(CNC(=O)CC(C)(C)C)c3ccc4c(c3)OCO4)CC2)cc1 (centres undefined) | 1.4 | 3.2 | -0.7 | 63.6* | 0.8 | -7.0 | -9.7 | -10.1 | x
Nc1ccc2cccc(O)c2c1 | 1.5 | 16.7 | 16.7 | 55.9* | 48.9 | 10.6 | 53.8* | -6.5 | 12.6*
Cc1cccc(C)c1NC(=O)CN(C)C(=O)c1cccc(-n2cccc2)c1 | -1.1 | 2.9 | 4.4 | 67.6* | 18.5 | 4.2 | 46.1* | -11.2 | 1.6
Cc1ccc(C)c(OCCC(=O)Nc2ccc3c(c2)OCO3)c1 | -1.1 | 3.1 | 1.2 | -10.4 | -5.9 | 2.5 | x | x | x
SMILES | STEP inh | SUMO1-SIM PPI | LMPTP inh | Scp1 inh | DNMT1 inh | HKDC1 inhibitor | Scp1 confirm | MG interference | Scp-1 Tm shift
O=C1O[C@H](CO)[C@@H](O)[C@H](O)[C@H]1O | -0.1 | 2.7 | -1.4 | -6.2 | 1.0 | -7.7 | x | x | x
Cc1ccc(NC(=O)CN2CCN(C(=O)C3CC3)CC2)c(F)c1 | -2.3 | 4.7 | 0.2 | x | 16.4 | x | x | x | x
C[n+]1cccc(C(=O)N/N=C/c2ccc3c(c2)OCO3)c1 | 0.6 | -18.6 | -0.1 | 50.1* | 0.5 | 4.1 | 14.8 | -7.1 | x
COc1cc(OC)c(C(=O)OCC(=O)NCCC2=CCCCC2)cc1OC | 6.3 | 0.6 | -0.9 | -3.4 | -0.3 | -1.6 | x | x | x
COc1ccc(/C=C(\C#N)C(=O)NCCc2ccccc2)cc1OCc1ccccc1 | 0.9 | -0.4 | 5.0 | -23.6 | -9.6 | 1.3 | x | x | x
Cc1ccc(NC(=O)CN2C(=O)CSc3ccc(S(=O)(=O)N4CCCCC4)cc32)cc1 | -2.0 | 2.1 | 1.9 | 56.0* | -3.5 | -2.3 | 56.5* | -12.6 | 46.9*
C/C(=N\Nc1nncc2ccccc12)c1ccc(C(C)(C)C)cc1 | 0.7 | -6.1 | 3.6 | 57.4* | -1.6 | 4.1 | -7.4 | -5.2 | x
CN(C(=O)CCOc1ccccc1)c1c(N)n(Cc2ccccc2)c(=O)[nH]c1=O | 0.3 | -0.9 | -0.6 | -2.8 | -3.3 | 1.3 | x | x | x
CCOC(=O)c1ccc2c(c1)n(CC)c(/C=C/Nc1ccccc1)[n+]2CC | -3.0 | -2.5 | -0.9 | 62.4* | 5.4 | -2.8 | -9.9 | -11.5 | x
COc1ccc(N2CC(C(=O)Nc3ccc(S(=O)(=O)N4CCCC4)cc3)CC2=O)cc1 (centres undefined) | -1.3 | 1.4 | -0.4 | 53.5* | -5.3 | 0.6 | -23.4 | -20.0 | x

Source: PubChem BioAssay
